Results from article PMC8828683 (Stem Cell Reports, 2022).

Legend:
[1] = system: SCUi24 iPSC; experiment: Live cells / PCD by FACS of nonpermeabilized cells stained with annexin-V and PI; type: cell-based, human; settings: read-out: IC50 Live Cells
How it was run: (§1)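 Cells were seeded so that vehicle wells stayed subconfluent, then treated with a range of test compound concentrations for 4 days. Without permeabilization, they were stained with annexin-V-FITC and propidium iodide and analysed by flow cytometry. Double-negative cells (Q3) were scored as live and Q1+Q2 as programmed death. Vehicle was set to 100% viable and 0% dead. Results are the mean of three independent assays with SEM; group averages and ratios are derived from the IC50s.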

[2] = system: human pluripotent cells (ESC, iPSC, ECC lines); experiment: PCD / live cell loss; type: cell-based; settings: ratio of average IC50
How it was run: as §1

[3] = system: VeroE6 cells; experiment: Inhibition of cell proliferation; type: cell-based, monkey; settings: read-out: IC50 inhibition of proliferation
[4] = system: WA01/H1 ESC; experiment: Cells with <2N DNA by FACS of permeabilized cells stained with PI; type: cell-based, human; settings: read-out: IC50 DNA (50% of cells with <2N DNA)
How it was run: (§2)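 Cells were exposed to a range of test compound concentrations alongside vehicle (DMSO) controls. They were then permeabilized, stained with propidium iodide, and DNA content was read by flow cytometry. IC50 is the concentration at which 50% of cells hold <2N DNA, from 3 independent repetitions with SEM. Line averages and differentiated/pluripotent ratios are derived from these IC50s. NTERA-2 was also run as a time course at 5 μM, normalized to vehicle at each time point.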

[5] = Toxicity studies in mice; type: in vivo, mouse; settings: doses from 20 to 100 mg/kg body weight
[6] = system: WA01/H1 ESC; experiment: Cellular ATP level; type: cell-based, human; settings: read-out: IC50 ATP
How it was run: (§3)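 Cellular ATP was measured with a CellTiter-Glo luminescence viability assay after exposure to a concentration range of test compound. IC50 is the average of three independent assays. Mean IC50s across differentiated or human pluripotent lines, and their ratio, are derived from the per-line values.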

[7] = system: HFF-1 normal skin fibroblast; experiment: Cells with <2N DNA by FACS of permeabilized cells stained with PI; type: cell-based, human; settings: read-out: IC50 DNA (50% of cells with <2N DNA); HFF-1
How it was run: as §2

[8] = system: WA09/H9 ESC; experiment: Cellular ATP level; type: cell-based, human; settings: read-out: IC50 ATP
How it was run: as §3

[9] = system: NTERA-2 ECC; experiment: Live cells / PCD by FACS of nonpermeabilized cells stained with annexin-V and PI; type: cell-based, human; settings: read-out: IC50 Live Cells; NTERA-2 ECC, 4 days
How it was run: as §1

[10] = system: human pluripotent cells; experiment: DNA loss; type: cell-based
How it was run: as §2

[11] = system: SCUi24 iPSC; experiment: Cells with <2N DNA by FACS of permeabilized cells stained with PI; type: cell-based, human; settings: read-out: IC50 DNA (50% of cells with <2N DNA)
How it was run: as §2

[12] = system: H108 normal skin fibroblast; experiment: Live cells / PCD by FACS of nonpermeabilized cells stained with annexin-V and PI; type: cell-based, human; settings: read-out: IC50 Live Cells; H108, 4 days
How it was run: as §1

[13] = system: WA09/H9 ESC; experiment: Cells with <2N DNA by FACS of permeabilized cells stained with PI; type: cell-based, human
How it was run: as §2

[14] = system: VeroE6 normal kidney epithelial; experiment: as above; type: cell-based, monkey; settings: read-out: IC50 DNA (50% of cells with <2N DNA)
How it was run: as §2

[15] = system: HFF-1 normal skin fibroblast; experiment: Live cells / PCD by FACS of nonpermeabilized cells stained with annexin-V and PI; type: cell-based, human; settings: read-out: IC50 Live Cells; HFF-1
How it was run: as §1

[16] = system: HBEC normal lung epithelial; experiment: Cellular ATP level; type: cell-based, human; settings: read-out: IC50 ATP
How it was run: as §3

[17] = system: NTERA-2 ECC; experiment: Cells with <2N DNA by FACS of permeabilized cells stained with PI; type: cell-based, human
How it was run: as §2

[18] = system: Mouse Gmnn(fl/fl);ER-Cre/+ ESCs; experiment: Cellular DNA content by FACS of permeabilized cells stained with PI; type: cell-based
How it was run: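 Mouse Gmnn(fl/fl);ER-Cre/+ embryonic stem cells were grown with 3 μM test compound (from a 20 mM DMSO stock) or DMSO vehicle for the indicated times. Attached and unattached cells were pooled, permeabilized and stained with propidium iodide. DNA content was measured by flow cytometry, scoring the fraction of cells with <2N DNA.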

[19] = system: SCUi24-diff (spontaneously differentiated SCUi24 iPSCs); experiment: Cells with <2N DNA by FACS of permeabilized cells stained with PI; type: cell-based, human; settings: read-out: IC50 DNA (50% of cells with <2N DNA)
How it was run: as §2

[20] = system: SCUi24 iPSC; experiment: Cellular ATP level; type: cell-based, human; settings: read-out: IC50 ATP
How it was run: as §3

[21] = system: GCT27D.C1 teratocarcinoma xenografts; experiment: Teratocarcinoma xenograft, daily intraperitoneal injections; type: in vivo, mice
How it was run: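 Six-week-old female […] BALB/c nude mice were injected subcutaneously in the lower right flank with 200 μL of 50% Matrigel holding 2 million NTERA-2 or 5 million GCT27D.C1 cells (eight mice per model). Once tumors were palpable, mice received 40 mg/kg test compound i.p. daily (DMSO solution diluted in sunflower oil to 200 μL) or vehicle. Tumor volume was calculated as length × width² × 0.5 from calipers, TGI was calculated, and body weight was tracked. Tumors were harvested 15 days later.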

[22] = system: TERA-2 ECC; experiment: Cells with <2N DNA by FACS of permeabilized cells stained with PI; type: cell-based, human; settings: read-out: IC50 DNA (50% of cells with <2N DNA)
How it was run: as §2

[23] = system: HBEC normal lung epithelial; experiment: as above; type: cell-based, human; settings: read-out: IC50 DNA (50% of cells with <2N DNA)
How it was run: as §2

[24] = system: differentiated cells; experiment: Inhibition of cell proliferation; type: cell-based; settings: read-out: IC50 inhibition of proliferation; insensitive differentiated cells
[25] = system: NTERA-2 ECCs; experiment: Immunoblotting of total cell extracts; type: cell-based, human
How it was run: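 Cells were cultured with 2.5 μM test compound for up to 96 h, and attached plus unattached cells were pooled. Whole-cell RIPA lysates were run on 4–12% Bis-Tris gels, transferred to nitrocellulose and blocked in 5% milk/TBS. Primary antibodies went on overnight at 4°C, followed by infrared secondary antibodies and imager quantitation. Each blot carried untreated U2OS as a shared standard, with Ponceau-S histones for normalization and lighter exposures for quantitation. Adriamycin for 24 h (NTERA-2 1 μM, H108 2 μM) served as a DNA-break control.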

[26] = system: GCT27D.C1 ECC; experiment: Live cells / PCD by FACS of nonpermeabilized cells stained with annexin-V and PI; type: cell-based, human; settings: read-out: IC50 Live Cells, 4 days
How it was run: as §1

[27] = NTERA-2, 2.5 μM WX8, normalized to histones

Structure (SMILES): C(=N\Nc1nc(Nc2ccccc2)nc(N2CCOCC2)n1)/c1c[nH]c2ccccc12 [WX8]
- IC50 [1]: 2.5 µM
- Difference in the initiation of PCD, differentiated vs pluripotent cells [2]: 35 fold
- IC50 [3]: 0.45 µM
- IC50 [4]: 2 µM
- Maximum dose at which no indication of mouse impairment was observed [5]: 40 mg/kg
- IC50 [6]: 1.6 µM
- IC50 [7]: 50 µM
- IC50 [8]: 0.26 µM
- IC50 [9]: 1.3 µM
- Difference in DNA loss, differentiated vs pluripotent cells ([10]; ratio of average IC50): 24 fold
- IC50 ([10]; read-out: IC50 DNA loss, on average, average over human pluripotent cells): 2.8 µM
- IC50 [11]: 1 µM
- IC50 [12]: 50 µM
- Range of sensitivity to WX8-induced cell death (DNA loss), HBEC/H9 ([13]; ratio differentiated/pluripotent): 5 fold
- IC50 ([13]; read-out: IC50 DNA (50% of cells with <2N DNA), WA09/H9 ESC): 5 µM
- IC50 [14]: 60 µM
- IC50 [15]: 75 µM
- IC50 [16]: 6 µM
- Cells with <2N DNA ([17]; NTERA-2, 5 μM WX8, 96h (4 days)): > 80%
- IC50 ([17]; read-out: IC50 DNA (50% of cells with <2N DNA), NTERA-2 ECC): 3.5 µM
- Cells with <2N DNA ([18]; 3 μM WX8, 72 hr): > 90%
- Cells with <2N DNA ([18]; 3 μM WX8, within 32 h): 50%
- IC50 [19]: > 10 µM
- IC50 [20]: 0.4 µM
- Tumor growth inhibition (TGI) ([21]; GCT27D.C1 tumors, 40 mg WX8/kg daily i.p.): 78%
- OCT4-, SOX2- and Ki67-stained cells in tumor slices ([21]; GCT27D.C1 tumors, 40 mg WX8/kg daily i.p., immunohistochemistry): selectively eliminated cells expressing OCT4 or SOX2 protein with no detectable effect on proliferating cells
- Mouse body weights ([21]; GCT27D.C1 xenograft mice, 40 mg WX8/kg daily i.p.): maintained
- Effect on teratocarcinoma xenografts ([21]; GCT27D.C1 xenografts, intraperitoneal injections of WX8): Eliminated stem cells and inhibited tumor growth
- IC50 [22]: 5 µM
- IC50 [23]: 20 µM
- IC50 [24]: > 100 µM
- CASP3 cleavage ([25]; NTERA-2, 2.5 μM WX8): < 2%
- PARP cleavage ([25]; NTERA-2, 2.5 μM WX8): 41%
- Accumulation of p62 protein [25, 27]: 9 fold
- Accumulation of total LC3 protein [25, 27]: 4 fold
- CASP12 cleavage ([25]; NTERA-2, WX8): < 2%
- Cleaved CASP7 ([25]; NTERA-2, WX8): not detected
- IC50 [26]: 0.28 µM
